Measured values as given in ChEMBL document CHEMBL4251567 (Eur J Med Chem, 2018).

What was measured:
[1] = target: T1, Protein deacetylase HDAC6 (Homo sapiens) (UniProt Q9UBN7); experiment: Inhibition of HDAC6 in human HeLa-S3 cell lysates assessed as remaining activity at […] preincubated for 15 mins followed by HDAC-Glo substrate addition measured after 30 to 40 mins by […] relative to control
T1 sequence (whole entry): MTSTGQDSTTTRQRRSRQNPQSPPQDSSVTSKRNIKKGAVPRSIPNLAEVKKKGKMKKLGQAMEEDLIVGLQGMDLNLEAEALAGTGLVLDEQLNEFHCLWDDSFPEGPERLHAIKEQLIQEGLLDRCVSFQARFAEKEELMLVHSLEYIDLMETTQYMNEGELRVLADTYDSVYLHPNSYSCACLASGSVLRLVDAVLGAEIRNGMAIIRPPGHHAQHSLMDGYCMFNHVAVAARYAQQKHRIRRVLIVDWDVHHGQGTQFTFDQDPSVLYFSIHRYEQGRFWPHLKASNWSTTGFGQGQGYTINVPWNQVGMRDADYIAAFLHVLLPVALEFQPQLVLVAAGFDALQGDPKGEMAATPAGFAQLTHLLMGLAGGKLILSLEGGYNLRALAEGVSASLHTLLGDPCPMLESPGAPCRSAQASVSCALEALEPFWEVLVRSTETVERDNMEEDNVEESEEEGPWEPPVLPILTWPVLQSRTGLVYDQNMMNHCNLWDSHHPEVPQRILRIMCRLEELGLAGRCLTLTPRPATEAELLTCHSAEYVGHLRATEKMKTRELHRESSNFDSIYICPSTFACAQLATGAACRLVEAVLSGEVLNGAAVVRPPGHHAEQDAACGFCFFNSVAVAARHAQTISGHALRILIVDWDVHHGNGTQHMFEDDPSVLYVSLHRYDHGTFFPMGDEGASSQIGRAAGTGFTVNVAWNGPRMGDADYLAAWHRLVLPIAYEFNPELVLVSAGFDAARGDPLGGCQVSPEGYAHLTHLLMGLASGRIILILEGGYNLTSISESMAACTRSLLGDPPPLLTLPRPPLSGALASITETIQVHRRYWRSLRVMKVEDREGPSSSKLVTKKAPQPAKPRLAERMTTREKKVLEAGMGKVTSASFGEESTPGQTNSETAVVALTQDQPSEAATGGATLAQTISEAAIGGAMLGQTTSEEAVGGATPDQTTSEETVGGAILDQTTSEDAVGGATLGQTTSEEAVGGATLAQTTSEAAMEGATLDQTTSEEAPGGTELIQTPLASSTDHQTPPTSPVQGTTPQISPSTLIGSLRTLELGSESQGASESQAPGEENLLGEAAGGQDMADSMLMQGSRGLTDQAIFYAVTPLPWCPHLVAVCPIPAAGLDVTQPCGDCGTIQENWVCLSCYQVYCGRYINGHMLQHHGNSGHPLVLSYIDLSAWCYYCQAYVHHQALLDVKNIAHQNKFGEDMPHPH

[2] = target: Histone deacetylase 3 (Homo sapiens) (UniProt O15379); experiment: Inhibition of HDAC3 in human HeLa-S3 cell lysates assessed as remaining activity at […] preincubated for 15 mins followed by HDAC-Glo substrate addition measured after 30 to 40 mins by […] relative to control
Sequence of Histone deacetylase 3 (Homo sapiens) (O15379 whole entry): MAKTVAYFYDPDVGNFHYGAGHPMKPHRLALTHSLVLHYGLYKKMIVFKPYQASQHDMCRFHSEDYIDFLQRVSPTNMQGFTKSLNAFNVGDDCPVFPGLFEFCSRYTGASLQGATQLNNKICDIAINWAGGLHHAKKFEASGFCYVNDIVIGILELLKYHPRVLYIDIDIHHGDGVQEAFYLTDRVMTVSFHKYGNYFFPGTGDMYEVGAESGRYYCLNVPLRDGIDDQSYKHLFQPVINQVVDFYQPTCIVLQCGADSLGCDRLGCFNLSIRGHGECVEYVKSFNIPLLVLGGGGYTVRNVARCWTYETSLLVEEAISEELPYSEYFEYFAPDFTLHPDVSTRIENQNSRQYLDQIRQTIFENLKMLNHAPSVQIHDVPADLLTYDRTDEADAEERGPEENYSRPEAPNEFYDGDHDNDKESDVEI

[3] = target: Histone deacetylase 2 (Homo sapiens) (UniProt Q92769); experiment: Inhibition of HDAC2 in human HeLa-S3 cell lysates assessed as remaining activity at […] preincubated for 15 mins followed by HDAC-Glo substrate addition measured after 30 to 40 mins by […] relative to control
Sequence of Histone deacetylase 2 (Homo sapiens) (Q92769 whole entry): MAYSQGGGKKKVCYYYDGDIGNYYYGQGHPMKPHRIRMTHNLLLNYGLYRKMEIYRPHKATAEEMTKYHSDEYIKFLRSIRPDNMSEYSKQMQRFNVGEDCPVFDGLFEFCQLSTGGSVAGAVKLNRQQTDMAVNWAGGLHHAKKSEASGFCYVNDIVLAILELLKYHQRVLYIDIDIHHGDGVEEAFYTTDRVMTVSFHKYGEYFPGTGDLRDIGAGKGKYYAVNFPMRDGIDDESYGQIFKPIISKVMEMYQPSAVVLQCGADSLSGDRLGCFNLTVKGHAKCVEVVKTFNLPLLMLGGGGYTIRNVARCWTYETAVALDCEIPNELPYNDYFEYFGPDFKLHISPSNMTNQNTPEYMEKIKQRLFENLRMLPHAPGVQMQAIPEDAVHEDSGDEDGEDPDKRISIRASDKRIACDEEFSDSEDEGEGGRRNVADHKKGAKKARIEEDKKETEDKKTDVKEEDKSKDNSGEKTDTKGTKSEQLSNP

[4] = target: T2, Histone deacetylase (Homo sapiens) (UniProt Q13547+O15379+Q9UBN7+Q92769+Q9UQL6+Q8WUI4+Q9BY41+Q96DB2+P56524+Q9UKV0+Q969S8); experiment: Inhibition of HDAC in human HeLa-S3 cell lysates assessed as residual activity at 5 x 10^-6 M preincubated for 15 mins followed by HDAC-Glo substrate addition measured after 35 mins by fluorimetric method relative to control; type: protein assay
Summary of the method: (§1)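 Lysate (1 μg total protein) in HDAC-Glo buffer was preincubated with inhibitor in DMSO for 15 min at room temperature. HDAC-Glo substrate/developer reagent was added and luminescence read after 35 min. Concentrations are final. Signal corrected for a no-lysate blank; % of DMSO control.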

[5] = target: T2, Histone deacetylase (Homo sapiens); experiment: Inhibition of HDAC in human HeLa-S3 cell lysates assessed as residual activity at 1 x 10^-5 M preincubated for 15 mins followed by HDAC-Glo substrate addition measured after 35 mins by […] relative to control; type: protein assay; summary of the method: as §1
[6] = target: Histone deacetylase 1 (Homo sapiens) (UniProt Q13547); experiment: Inhibition of HDAC1 in human HeLa-S3 cell lysates assessed as remaining activity at […] preincubated for 15 mins followed by HDAC-Glo substrate addition measured after 30 to 40 mins by […] relative to control
Sequence of Histone deacetylase 1 (Homo sapiens) (Q13547 whole entry): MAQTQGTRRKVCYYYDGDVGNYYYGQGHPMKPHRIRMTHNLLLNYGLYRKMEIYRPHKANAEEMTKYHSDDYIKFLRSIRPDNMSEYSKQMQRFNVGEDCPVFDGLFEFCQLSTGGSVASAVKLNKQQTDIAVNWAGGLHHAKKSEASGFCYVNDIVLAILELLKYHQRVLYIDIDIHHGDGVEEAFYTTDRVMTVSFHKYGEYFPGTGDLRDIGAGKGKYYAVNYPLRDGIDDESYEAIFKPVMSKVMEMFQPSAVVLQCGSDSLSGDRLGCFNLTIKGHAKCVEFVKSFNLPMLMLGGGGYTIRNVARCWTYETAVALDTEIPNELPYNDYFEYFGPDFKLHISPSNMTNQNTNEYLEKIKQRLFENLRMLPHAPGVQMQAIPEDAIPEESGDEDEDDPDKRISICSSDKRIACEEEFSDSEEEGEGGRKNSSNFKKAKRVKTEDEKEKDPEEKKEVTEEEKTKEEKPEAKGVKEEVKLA

[7] = target: Histone deacetylase; experiment: Inhibition of HDAC in human HeLa-S3 cell lysates preincubated for 15 mins followed by HDAC-Glo substrate addition measured after 35 mins by fluorimetric method; type: protein assay
[8] = target: T2, Histone deacetylase (Homo sapiens); experiment: Inhibition of HDAC in human HeLa-S3 cell lysates assessed as residual activity at 6.25 x 10^-6 M preincubated for 15 mins followed by HDAC-Glo substrate addition measured after 35 mins by […] relative to control; type: protein assay
[9] = target: T2, Histone deacetylase (Homo sapiens); experiment: Inhibition of HDAC in human HeLa-S3 cell lysates assessed as residual activity at 2.5 x 10^-6 M preincubated for 15 mins followed by HDAC-Glo substrate addition measured after 35 mins by […] relative to control; type: protein assay; summary of the method: as §1
[10] = target: T2, Histone deacetylase (Homo sapiens); experiment: Inhibition of HDAC in human HeLa-S3 cell lysates assessed as residual activity at 1.25 x 10^-6 M preincubated for 15 mins followed by HDAC-Glo substrate addition measured after 35 mins by […] relative to control; type: protein assay; summary of the method: as §1
[11] = test system: Jurkat; experiment: Cytotoxicity against human Jurkat cells assessed as cell viability at 1 uM after 44 hrs by MTT assay relative to control; type: functional; details: read-out: Activity
[12] = test system: Jurkat; experiment: Cytotoxicity against human Jurkat cells assessed as cell viability at 10 uM after 44 hrs by MTT assay relative to control; type: functional; details: read-out: Activity
[13] = test system: U-937; experiment: Cytotoxicity against human U937 cells assessed as cell viability at 4 x 10^-6 M after 44 hrs by MTT assay relative to control; type: functional; details: U-937, 44 h, read-out: Activity
[14] = test system: U-937; experiment: Cytotoxicity against human U937 cells assessed as cell viability at 8 x 10^-6 M after 44 hrs by MTT assay relative to control; type: functional; details: U-937, 44 h, read-out: Activity
[15] = test system: U-937; experiment: Cytotoxicity against human U937 cells assessed as cell viability at 2 x 10^-6 M after 44 hrs by MTT assay relative to control; type: functional; details: U-937, 44 h, read-out: Activity
[16] = test system: U-937; experiment: Cytotoxicity against human U937 cells assessed as cell viability at 3.2 x 10^-5 M after 44 hrs by MTT assay relative to control; type: functional; details: U-937, 44 h, read-out: Activity
[17] = test system: U-937; experiment: Cytotoxicity against human U937 cells assessed as cell viability at 6.4 x 10^-5 M after 44 hrs by MTT assay relative to control; type: functional; details: U-937, 44 h, read-out: Activity
[18] = test system: U-937; experiment: Cytotoxicity against human U937 cells assessed as cell viability at 1.6 x 10^-5 M after 44 hrs by MTT assay relative to control; type: functional; details: U-937, 44 h, read-out: Activity
[19] = test system: U-937; experiment: Cytotoxicity against human U937 cells assessed as decrease in cell viability after 44 hrs by MTT assay; type: functional, cell-based; details: u-937

Activity [1] | Activity [2] | Activity [3] | Activity [4] | Activity [5] | Activity [6] | IC50 [7] | Activity [8] | Activity [9] | Activity [10] | Compound | viability at 1 µM [11] | viability at 10 µM [12] | viability at 4 µM [13] | viability at 8 µM [14] | viability at 2 µM [15] | viability at 32 µM [16] | viability at 64 µM [17] | viability at 16 µM [18] | EC50 [19]
26% | 78% | 90% | 38% | 17% | 75% | 3.3 µM | 91% | 60% | 79% | CC(CCCC(=O)Nc1ccccc1)CCC(=O)NO (centres undefined) |  |  |  |  |  |  |  |  | 
 |  |  |  |  |  |  |  |  |  | CCCCC(CCCC(=O)Nc1ccccc1)CCC(=O)NO (centres undefined) | 98% | 62% | 100% | 87% | 100% | 54% | 24% | 80% | 34 µM
